From ChEMBL document CHEMBL1165965, “Synthesis and structure-activity relationships of 1,2,3,4-tetrahydropyrido[2,3-b]pyrazines as potent and selective inhibitors of the anaplastic lymphoma kinase” (Bioorg Med Chem, 2010)

How the values were obtained:
[1] = target: T1, Interleukin-1 receptor-associated kinase 3 (Homo sapiens) (UniProt Q9Y616); test: Inhibition of IRAK3 at 1 uM
T1 sequence (whole entry): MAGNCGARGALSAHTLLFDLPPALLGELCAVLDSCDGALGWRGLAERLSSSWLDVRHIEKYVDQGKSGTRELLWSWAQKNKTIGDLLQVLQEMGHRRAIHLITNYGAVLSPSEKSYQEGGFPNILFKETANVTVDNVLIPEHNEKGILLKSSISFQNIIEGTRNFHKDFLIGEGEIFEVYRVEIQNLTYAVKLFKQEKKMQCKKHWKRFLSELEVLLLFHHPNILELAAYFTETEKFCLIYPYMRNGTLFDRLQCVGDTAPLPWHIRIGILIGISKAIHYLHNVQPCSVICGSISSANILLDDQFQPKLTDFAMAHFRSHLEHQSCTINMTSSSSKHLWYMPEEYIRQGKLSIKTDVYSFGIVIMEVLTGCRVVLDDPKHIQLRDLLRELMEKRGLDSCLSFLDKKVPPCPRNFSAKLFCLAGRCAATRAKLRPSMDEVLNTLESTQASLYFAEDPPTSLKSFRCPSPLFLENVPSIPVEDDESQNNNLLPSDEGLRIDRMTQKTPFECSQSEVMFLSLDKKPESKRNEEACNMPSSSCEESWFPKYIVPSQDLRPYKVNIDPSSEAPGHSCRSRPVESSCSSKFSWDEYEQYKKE
Outline: (§1)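 Single-concentration screen on the Ambit KINOMEscan platform, run against a panel of 250–400 kinases. Per-kinase inhibition was also summarized as S(90), the fraction of kinases inhibited by more than 90%.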

[2] = target: Cyclin-dependent kinase 7 (Homo sapiens) (UniProt P50613); test: Inhibition of CDK7 at 1 uM
Sequence of Cyclin-dependent kinase 7 (Homo sapiens) (P50613 whole entry): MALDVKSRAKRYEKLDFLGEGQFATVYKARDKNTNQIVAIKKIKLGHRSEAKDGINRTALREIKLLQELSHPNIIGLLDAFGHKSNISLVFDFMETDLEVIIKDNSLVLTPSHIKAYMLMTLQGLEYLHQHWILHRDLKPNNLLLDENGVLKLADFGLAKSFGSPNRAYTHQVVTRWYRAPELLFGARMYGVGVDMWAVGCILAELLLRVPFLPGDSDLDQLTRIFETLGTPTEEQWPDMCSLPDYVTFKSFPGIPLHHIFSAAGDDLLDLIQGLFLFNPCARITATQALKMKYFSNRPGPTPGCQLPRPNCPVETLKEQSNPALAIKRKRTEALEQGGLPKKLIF

[3] = target: T2, Megakaryocyte-associated tyrosine-protein kinase (Homo sapiens) (UniProt P42679); test: Inhibition of CTK at 1 uM
T2 sequence (whole entry): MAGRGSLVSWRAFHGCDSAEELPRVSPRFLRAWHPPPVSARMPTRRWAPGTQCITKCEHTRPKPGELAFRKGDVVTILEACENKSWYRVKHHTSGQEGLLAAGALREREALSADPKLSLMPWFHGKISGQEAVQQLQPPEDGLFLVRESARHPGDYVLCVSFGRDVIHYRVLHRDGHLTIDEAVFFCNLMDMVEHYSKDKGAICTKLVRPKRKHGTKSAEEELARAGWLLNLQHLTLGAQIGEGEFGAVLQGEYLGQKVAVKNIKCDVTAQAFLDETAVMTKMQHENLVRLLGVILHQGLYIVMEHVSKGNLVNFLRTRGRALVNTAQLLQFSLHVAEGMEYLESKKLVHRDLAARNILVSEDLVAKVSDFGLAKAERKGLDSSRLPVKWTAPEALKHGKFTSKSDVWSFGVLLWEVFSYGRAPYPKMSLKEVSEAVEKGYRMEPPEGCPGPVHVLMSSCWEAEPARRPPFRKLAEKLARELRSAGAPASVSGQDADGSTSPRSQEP

[4] = target: Epidermal growth factor receptor (Homo sapiens) (UniProt P04626+P00533+Q15303+P21860); test: Inhibition of EGFR E746-A750del mutant at 1 uM; type: protein assay
Outline: (§2)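 Single-concentration screen using Ambit Bioscience KINOMEscan technology across a panel of 250–400 kinases. Per-kinase inhibition from this screen was summarized as S(90), the fraction of kinases inhibited by more than 90%.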

[5] = target: T3, Ephrin type-B receptor 4 (Homo sapiens) (UniProt P54760); test: Inhibition of EPHB4 at 1 uM; outline: as §2
T3 sequence (whole entry): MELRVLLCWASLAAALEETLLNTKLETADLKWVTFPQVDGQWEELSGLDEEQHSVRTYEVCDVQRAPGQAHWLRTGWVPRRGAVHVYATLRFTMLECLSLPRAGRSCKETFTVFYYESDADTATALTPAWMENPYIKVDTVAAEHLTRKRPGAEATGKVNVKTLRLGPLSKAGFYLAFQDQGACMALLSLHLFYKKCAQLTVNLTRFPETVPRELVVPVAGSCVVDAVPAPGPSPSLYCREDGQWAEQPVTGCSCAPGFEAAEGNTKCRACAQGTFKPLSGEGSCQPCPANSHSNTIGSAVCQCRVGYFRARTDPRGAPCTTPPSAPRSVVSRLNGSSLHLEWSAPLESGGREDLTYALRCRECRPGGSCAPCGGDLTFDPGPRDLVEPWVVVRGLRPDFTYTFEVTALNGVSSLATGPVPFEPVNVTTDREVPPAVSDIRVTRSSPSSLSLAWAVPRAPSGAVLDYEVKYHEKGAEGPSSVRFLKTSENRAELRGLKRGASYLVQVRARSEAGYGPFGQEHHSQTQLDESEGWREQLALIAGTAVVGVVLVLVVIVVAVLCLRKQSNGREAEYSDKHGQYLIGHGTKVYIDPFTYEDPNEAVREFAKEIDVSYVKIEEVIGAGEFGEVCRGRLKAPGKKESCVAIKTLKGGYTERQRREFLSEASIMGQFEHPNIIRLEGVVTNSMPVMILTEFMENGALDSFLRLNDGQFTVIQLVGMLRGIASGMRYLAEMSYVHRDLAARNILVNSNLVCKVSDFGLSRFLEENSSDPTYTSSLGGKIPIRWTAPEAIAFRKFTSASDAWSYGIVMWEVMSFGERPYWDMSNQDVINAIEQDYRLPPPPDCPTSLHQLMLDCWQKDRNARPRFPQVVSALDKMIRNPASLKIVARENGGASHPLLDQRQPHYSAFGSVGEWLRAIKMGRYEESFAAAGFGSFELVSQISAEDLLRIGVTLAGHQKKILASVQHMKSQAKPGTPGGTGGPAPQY

[6] = target: Fibroblast growth factor receptor 4 (Homo sapiens) (UniProt P22455); test: Inhibition of FGFR4 at 1 uM; outline: as §1
Sequence of Fibroblast growth factor receptor 4 (Homo sapiens) (P22455 22-802 limits assumed): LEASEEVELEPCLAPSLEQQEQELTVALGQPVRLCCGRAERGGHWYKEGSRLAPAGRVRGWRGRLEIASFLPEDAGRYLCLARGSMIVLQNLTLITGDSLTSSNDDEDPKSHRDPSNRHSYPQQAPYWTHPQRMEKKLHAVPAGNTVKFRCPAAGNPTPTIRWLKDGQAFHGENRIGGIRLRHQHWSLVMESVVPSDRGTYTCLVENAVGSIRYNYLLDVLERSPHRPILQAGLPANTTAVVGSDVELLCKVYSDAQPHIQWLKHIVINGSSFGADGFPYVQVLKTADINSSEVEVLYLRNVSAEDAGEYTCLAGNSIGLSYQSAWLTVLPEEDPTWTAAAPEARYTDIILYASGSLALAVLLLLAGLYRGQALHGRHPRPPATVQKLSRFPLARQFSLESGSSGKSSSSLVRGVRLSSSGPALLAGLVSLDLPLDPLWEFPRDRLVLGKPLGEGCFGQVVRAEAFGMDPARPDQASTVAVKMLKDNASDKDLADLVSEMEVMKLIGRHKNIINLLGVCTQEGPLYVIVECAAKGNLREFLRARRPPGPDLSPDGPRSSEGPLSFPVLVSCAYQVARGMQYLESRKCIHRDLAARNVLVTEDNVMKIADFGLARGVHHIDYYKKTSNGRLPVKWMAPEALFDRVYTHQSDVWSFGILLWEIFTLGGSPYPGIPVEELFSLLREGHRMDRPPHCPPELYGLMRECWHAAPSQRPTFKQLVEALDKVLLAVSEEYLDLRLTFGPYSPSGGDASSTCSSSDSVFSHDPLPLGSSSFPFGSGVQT

inhibition [1] [%]	inhibition [2] [%]	inhibition [3] [%]	inhibition [4] [%]	inhibition [5] [%]	inhibition [6] [%]	SMILES
< 50	< 50	< 50	< 50	< 50	< 50	CN1CCN(c2ccc(-c3cnc4c(c3)N(Cc3cc(Cl)ccc3Cl)CCN4)cn2)CC1
< 50	< 50	< 50	< 50	< 50	< 50	CN1CCN(c2ccc(-c3cnc4c(c3)N(Cc3cc(Cl)ccc3C(F)(F)F)CCN4)cn2)CC1
< 50		< 50	< 50	< 50	< 50	COC1CCN(C(=O)c2ccc(-c3cnc4c(c3)N(Cc3cc(Cl)ccc3C(F)(F)F)CCN4)cc2)CC1
< 50		< 50	< 50	< 50	< 50	O=C(c1ccc(-c2cnc3c(c2)N(Cc2cc(Cl)ccc2C(F)(F)F)CCN3)cc1)N1CCCCC1
74	< 50	< 50	< 50	< 50	< 50	FC(F)(F)c1ccc(Cl)cc1CN1CCNc2ncc(-c3ccnc(N4CCNCC4)c3)cc21
< 50	< 50	< 50	< 50	< 50	< 50	CC(=O)N1CCN(c2cc(-c3cnc4c(c3)N(Cc3cc(Cl)ccc3C(F)(F)F)CCN4)ccn2)CC1
< 50			< 50	< 50	< 50	O=C(O)c1ccc(-c2cnc3c(c2)N(Cc2cc(Cl)ccc2C(F)(F)F)CCN3)cc1
< 50		< 50	< 50	< 50	< 50	O=C(c1ccc(-c2cnc3c(c2)N(Cc2cc(Cl)ccc2C(F)(F)F)CCN3)cc1)N1CCC(N2CCCC2)CC1
< 50	< 50	< 50	< 50	< 50	< 50	CN1CCN(c2ccc(-c3cnc4c(c3)N(Cc3c(F)ccc(F)c3Cl)CCN4)cn2)CC1
< 50	< 50	< 50	< 50	< 50	< 50	CN1CCN(c2ccc(-c3cnc4c(c3)N(Cc3cc(F)ccc3F)CCN4)cn2)CC1
